Drawing on ChEMBL document CHEMBL2021898, “Prenylated acylphloroglucinols, chipericumins A-D, from Hypericum chinense” (J Nat Prod, 2012), this text covers IC50 and MIC for five compounds.

The subject of one experiment is KB. The experiment can be described thus: Cytotoxicity against human KB cells incubated for 48 hrs at 37 degC. The format is functional, cell-based. An outline of the steps: (§1)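 Human epidermoid carcinoma KB and murine leukemia L1210 cells were cultured with test compounds at various concentrations, dissolved in 1% DMSO, in 100 μL medium at 37 °C for 48 h. IC50 was taken from a plot of log concentration against growth rate of treated cells. Paclitaxel was the positive control.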

The next experiment has as its system L1210. The experiment can be described thus: Cytotoxicity against mouse L1210 cells incubated for 48 hrs at 37 degC. The format is functional, cell-based. The following applies: L1210, 48 h. An outline of the steps: as §1
A further experiment deals with Escherichia coli. Briefly: Antimicrobial activity against Escherichia coli by broth micro-dilution method. It counts as functional.
Another experiment deals with Staphylococcus aureus. Briefly: Antimicrobial activity against Staphylococcus aureus by broth micro-dilution method. It counts as functional.
In the next experiment the test system is Bacillus subtilis. Briefly: Antimicrobial activity against Bacillus subtilis by broth micro-dilution method. It counts as functional.
The next experiment has as its system Micrococcus luteus. The experiment can be described thus: Antimicrobial activity against Micrococcus luteus by broth micro-dilution method. It counts as functional.
The test system of the next experiment is Aspergillus niger. Briefly: Antimicrobial activity against Aspergillus niger by broth micro-dilution method. It counts as functional, organism-based.
In a further experiment the test system is Candida albicans. Briefly: Antimicrobial activity against Candida albicans by broth micro-dilution method. It counts as functional, organism-based.
Another experiment deals with Cryptococcus neoformans. Briefly: Antimicrobial activity against Cryptococcus neoformans by broth micro-dilution method. It counts as functional, organism-based.
In experiment [1] the test system is Trichophyton mentagrophytes. Briefly: Antimicrobial activity against Trichophyton mentagrophytes by broth micro-dilution method. It counts as functional, organism-based.

Some results are limits rather than exact numbers.

With `CCC(C)C(=O)C1=C(O)[C@@](C)(CC=C(C)C)C(=O)[C@@]2(C[C@H]3[C@@H](CC[C@@]3(C)O)[C@](C)(O)C2)C1=O` (relative stereo), the IC50 with KB is above 10 µg/mL; in the experiment on L1210 it was above 10 µg/mL; in the experiment with Aspergillus niger it was above 32 µg/mL; in the experiment on Candida albicans, above 32 µg/mL; in the experiment on Cryptococcus neoformans, above 32 µg/mL; in experiment [1] it was above 32 µg/mL. The minimum inhibitory concentration (MIC) in the experiment on Escherichia coli, in the experiment with Staphylococcus aureus, in the experiment on Bacillus subtilis and against Micrococcus luteus was above 32 µg/mL in each case.

`CC(=O)O[C@H]1C(=O)[C@@]2(C)[C@H]([C@H](OC(=O)c3ccccc3)[C@]3(O)C[C@H](OC(=O)[C@H](O)[C@@H](NC(=O)c4ccccc4)c4ccccc4)C(C)=C1C3(C)C)[C@]1(OC(C)=O)CO[C@@H]1C[C@@H]2O` [PACLITAXEL]: the IC50 in the experiment on KB came to 4.5 nM; in the experiment on L1210 it was 120 nM.

Consider `CC(C)C(=O)C1=C2O[C@H](C(C)(C)O)C[C@]2(C)C(=O)[C@]2(C[C@H]3[C@@H](CC[C@@]3(C)O)[C@](C)(O)C2)C1=O` (relative stereo), for which the IC50 in the experiment with KB was above 10 µg/mL; with L1210 it was above 10 µg/mL; in the experiment with Aspergillus niger, above 32 µg/mL; in the experiment with Candida albicans, above 32 µg/mL; in the experiment with Cryptococcus neoformans it was above 32 µg/mL; in experiment [1], above 32 µg/mL. The MIC against Escherichia coli, against Staphylococcus aureus, against Bacillus subtilis and against Micrococcus luteus was above 32 µg/mL throughout.

Turning to `CC(C)=CC[C@]1(C)C(=O)[C@@]2(C[C@H]3[C@@H](CC[C@@]3(C)O)[C@](C)(O)C2)C(=O)C(C(=O)C(C)C)=C1O` (relative stereo), the IC50 in the experiment on KB was above 10 µg/mL; in the experiment on L1210, above 10 µg/mL; with Aspergillus niger, above 32 µg/mL; in the experiment on Candida albicans, above 32 µg/mL; in the experiment on Cryptococcus neoformans, above 32 µg/mL; in experiment [1], above 32 µg/mL. In addition, the MIC against Escherichia coli, with Staphylococcus aureus, against Bacillus subtilis and in the experiment with Micrococcus luteus was above 32 µg/mL throughout.

In the case of `CCC(C)C(=O)C1=C2O[C@H](C(C)(C)O)C[C@]2(C)C(=O)[C@]2(C[C@H]3[C@@H](CC[C@@]3(C)O)[C@](C)(O)C2)C1=O` (some centres not stated) [CHIPERICUMIN B], the IC50 is above 10 µg/mL in the experiment with KB; above 10 µg/mL in the experiment with L1210; above 32 µg/mL in the experiment on Aspergillus niger; above 32 µg/mL in the experiment with Candida albicans; above 32 µg/mL in the experiment with Cryptococcus neoformans; above 32 µg/mL in experiment [1]. In addition, the MIC in the experiment with Escherichia coli, against Staphylococcus aureus, with Bacillus subtilis and against Micrococcus luteus was above 32 µg/mL in each case.
